Test results as given in ChEMBL document CHEMBL1138172, “Selective irreversible inhibition of fructose 1,6-bisphosphate aldolase from Trypanosoma brucei” (J Med Chem, 2006).
Activity calls are given as the source filed them. The calls are words filed in the database; no cut-off is given here.

How the values were obtained:
[1] = molecular target: T1, Fructose-bisphosphate aldolase, glycosomal (Trypanosoma brucei brucei) (UniProt P07752); assay: Protection of inhibitory activity by HBP against Trypanosoma brucei aldolase at 0.1 mM after 5 min; set-up: scale not given: the % may be the effect or the level left
T1 sequence (whole entry): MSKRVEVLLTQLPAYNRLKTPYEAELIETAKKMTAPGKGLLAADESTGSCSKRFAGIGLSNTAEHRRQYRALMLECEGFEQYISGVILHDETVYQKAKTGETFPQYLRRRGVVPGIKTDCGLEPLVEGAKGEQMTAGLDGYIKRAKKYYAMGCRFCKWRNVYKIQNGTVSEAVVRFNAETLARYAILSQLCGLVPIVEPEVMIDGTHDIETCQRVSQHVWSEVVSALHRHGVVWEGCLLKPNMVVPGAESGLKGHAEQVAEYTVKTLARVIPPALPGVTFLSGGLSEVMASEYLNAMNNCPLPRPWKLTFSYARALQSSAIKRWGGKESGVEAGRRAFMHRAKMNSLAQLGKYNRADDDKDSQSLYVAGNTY

[2] = molecular target: T1, Fructose-bisphosphate aldolase, glycosomal (Trypanosoma brucei brucei); assay: Protection of inhibitory activity by HBP against Trypanosoma brucei aldolase at 1 mM after 15 min; set-up: scale not given: the % may be the effect or the level left
[3] = molecular target: T2, Fructose-bisphosphate aldolase, glycosomal (Trypanosoma brucei brucei, UniProt P07752); assay: Inhibition of Trypanosoma brucei class1 Aldolase
T2 sequence (P07752 whole entry): T1 sequence (whole entry)

[4] = molecular target: T3, Fructose-bisphosphate aldolase A (Oryctolagus cuniculus) (UniProt P00883); assay: Residual activity against rabbit muscle class1 Aldolase at 0.1 mM after 5 min; details: Muscle tissue
T3 sequence (whole entry): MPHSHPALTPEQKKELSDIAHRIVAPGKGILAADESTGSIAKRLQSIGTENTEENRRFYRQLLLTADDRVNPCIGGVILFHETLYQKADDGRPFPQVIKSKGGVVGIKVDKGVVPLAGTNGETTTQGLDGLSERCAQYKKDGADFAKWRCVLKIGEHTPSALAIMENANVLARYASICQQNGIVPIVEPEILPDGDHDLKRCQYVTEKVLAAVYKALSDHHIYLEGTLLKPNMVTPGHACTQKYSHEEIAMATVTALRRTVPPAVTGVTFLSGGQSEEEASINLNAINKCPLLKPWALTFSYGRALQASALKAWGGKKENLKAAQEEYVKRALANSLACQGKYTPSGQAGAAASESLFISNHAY

[5] = molecular target: T3, Fructose-bisphosphate aldolase A (Oryctolagus cuniculus); assay: Residual activity against rabbit muscle class1 Aldolase at 0.1 mM after 15 min; details: Muscle tissue
[6] = molecular target: T1, Fructose-bisphosphate aldolase, glycosomal (Trypanosoma brucei brucei); assay: Protection of inhibitory activity by FBP against Trypanosoma brucei aldolase at 1 mM after 5 min; set-up: scale not given: the % may be the effect or the level left
[7] = molecular target: T1, Fructose-bisphosphate aldolase, glycosomal (Trypanosoma brucei brucei); assay: Protection of inhibitory activity by DHAP against Trypanosoma brucei aldolase at 0.25 mM after 15 min; set-up: scale not given: the % may be the effect or the level left
[8] = molecular target: T1, Fructose-bisphosphate aldolase, glycosomal (Trypanosoma brucei brucei); assay: Protection of inhibitory activity by NBP against Trypanosoma brucei aldolase at 1 mM after 15 min; set-up: scale not given: the % may be the effect or the level left
[9] = molecular target: T1, Fructose-bisphosphate aldolase, glycosomal (Trypanosoma brucei brucei); assay: Residual activity against Trypanosoma brucei class1 Aldolase at 0.5 mM after 5 min
[10] = molecular target: T1, Fructose-bisphosphate aldolase, glycosomal (Trypanosoma brucei brucei); assay: Protection of inhibitory activity by FBP against Trypanosoma brucei aldolase at 10 mM after 5 min; set-up: scale not given: the % may be the effect or the level left
[11] = molecular target: T3, Fructose-bisphosphate aldolase A (Oryctolagus cuniculus); assay: Residual activity against rabbit muscle class1 Aldolase at 1 mM after 5 min; details: Muscle tissue
[12] = molecular target: T1, Fructose-bisphosphate aldolase, glycosomal (Trypanosoma brucei brucei); assay: Residual activity against Trypanosoma brucei class1 Aldolase at 0.02 mM after 5 min
[13] = molecular target: T1, Fructose-bisphosphate aldolase, glycosomal (Trypanosoma brucei brucei); assay: Protection of inhibitory activity by HBP against Trypanosoma brucei aldolase at 0.1 mM after 15 min; set-up: scale not given: the % may be the effect or the level left
[14] = molecular target: T1, Fructose-bisphosphate aldolase, glycosomal (Trypanosoma brucei brucei); assay: Protection of inhibitory activity by DHAP against Trypanosoma brucei aldolase at 1 mM after 5 min; set-up: scale not given: the % may be the effect or the level left
[15] = molecular target: T3, Fructose-bisphosphate aldolase A (Oryctolagus cuniculus); assay: Residual activity against rabbit muscle class1 Aldolase at 1 mM after 15 min; details: Muscle tissue
[16] = molecular target: T1, Fructose-bisphosphate aldolase, glycosomal (Trypanosoma brucei brucei); assay: Residual activity against Trypanosoma brucei class1 Aldolase at 100 uM after 15 min
Procedure, shortened: (§1)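 Aldolases from different sources, including mammalian (human liver) and protozoan parasite enzymes, were each incubated at 0.2 mg/mL with the inhibitor at 100 µM. Residual enzyme activity was then measured.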

[17] = molecular target: T1, Fructose-bisphosphate aldolase, glycosomal (Trypanosoma brucei brucei); assay: Protection of inhibitory activity by DHAP against Trypanosoma brucei aldolase at 10 mM after 5 min; set-up: scale not given: the % may be the effect or the level left
[18] = molecular target: T4, Aldolase (Plasmodium falciparum) (UniProt Q27744); assay: Residual activity against Plasmodium falciparum class1 Aldolase at 100 uM after 15 min; procedure, shortened: as §1
T4 sequence (whole entry): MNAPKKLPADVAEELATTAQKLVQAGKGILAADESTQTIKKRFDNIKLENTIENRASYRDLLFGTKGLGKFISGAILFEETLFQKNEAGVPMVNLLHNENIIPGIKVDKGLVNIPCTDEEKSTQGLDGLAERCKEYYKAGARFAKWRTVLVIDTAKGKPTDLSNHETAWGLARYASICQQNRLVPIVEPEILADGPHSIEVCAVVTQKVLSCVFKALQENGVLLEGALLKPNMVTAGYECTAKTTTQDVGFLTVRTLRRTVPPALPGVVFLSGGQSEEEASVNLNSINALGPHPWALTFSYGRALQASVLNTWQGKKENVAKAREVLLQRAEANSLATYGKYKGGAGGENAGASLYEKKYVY

[19] = molecular target: T1, Fructose-bisphosphate aldolase, glycosomal (Trypanosoma brucei brucei); assay: Protection of inhibitory activity by HBP against Trypanosoma brucei aldolase at 1 mM after 5 min; set-up: scale not given: the % may be the effect or the level left
[20] = molecular target: T1, Fructose-bisphosphate aldolase, glycosomal (Trypanosoma brucei brucei); assay: Protection of inhibitory activity by FBP against Trypanosoma brucei aldolase at 1 mM after 15 min; set-up: scale not given: the % may be the effect or the level left
[21] = molecular target: T1, Fructose-bisphosphate aldolase, glycosomal (Trypanosoma brucei brucei); assay: Protection of inhibitory activity by NBP against Trypanosoma brucei aldolase at 1 mM after 5 min; set-up: scale not given: the % may be the effect or the level left
[22] = molecular target: T1, Fructose-bisphosphate aldolase, glycosomal (Trypanosoma brucei brucei); assay: Residual activity against Trypanosoma brucei class1 Aldolase at 0.02 mM after 15 min
[23] = molecular target: T1, Fructose-bisphosphate aldolase, glycosomal (Trypanosoma brucei brucei); assay: Residual activity against Trypanosoma brucei class1 Aldolase at 0.5 mM after 15 min
[24] = molecular target: T1, Fructose-bisphosphate aldolase, glycosomal (Trypanosoma brucei brucei); assay: Protection of inhibitory activity by DHAP against Trypanosoma brucei aldolase at 10 mM after 15 min; set-up: scale not given: the % may be the effect or the level left
[25] = molecular target: T1, Fructose-bisphosphate aldolase, glycosomal (Trypanosoma brucei brucei); assay: Protection of inhibitory activity by DHAP against Trypanosoma brucei aldolase at 1 mM after 15 min; set-up: scale not given: the % may be the effect or the level left
[26] = molecular target: T1, Fructose-bisphosphate aldolase, glycosomal (Trypanosoma brucei brucei); assay: Inhibitory activity against mutated recombinant Trypanosoma brucei aldolase K116M
[27] = molecular target: T1, Fructose-bisphosphate aldolase, glycosomal (Trypanosoma brucei brucei); assay: Protection of inhibitory activity by DHAP against Trypanosoma brucei aldolase at 0.5 mM after 15 min; set-up: scale not given: the % may be the effect or the level left
[28] = molecular target: T1, Fructose-bisphosphate aldolase, glycosomal (Trypanosoma brucei brucei); assay: Protection of inhibitory activity by DHAP against Trypanosoma brucei aldolase at 0.5 mM after 5 min; set-up: scale not given: the % may be the effect or the level left
[29] = molecular target: T1, Fructose-bisphosphate aldolase, glycosomal (Trypanosoma brucei brucei); assay: Protection of inhibitory activity by DHAP against Trypanosoma brucei aldolase at 0.25 mM after 5 min; set-up: scale not given: the % may be the effect or the level left
[30] = molecular target: Fructose-bisphosphate aldolase B (Homo sapiens) (UniProt P05062); assay: Residual activity against human liver class1 Aldolase at 100 uM after 15 min
[31] = molecular target: T1, Fructose-bisphosphate aldolase, glycosomal (Trypanosoma brucei brucei); assay: Protection of inhibitory activity by FBP against Trypanosoma brucei aldolase at 10 mM after 15 min; set-up: scale not given: the % may be the effect or the level left
[32] = molecular target: T5, Fructose-1,6-bisphospate aldolase (Leishmania mexicana) (UniProt Q9U5N6); assay: Residual activity against Leishmania mexicana class1 Aldolase at 100 uM after 15 min; procedure, shortened: as §1
T5 sequence (whole entry): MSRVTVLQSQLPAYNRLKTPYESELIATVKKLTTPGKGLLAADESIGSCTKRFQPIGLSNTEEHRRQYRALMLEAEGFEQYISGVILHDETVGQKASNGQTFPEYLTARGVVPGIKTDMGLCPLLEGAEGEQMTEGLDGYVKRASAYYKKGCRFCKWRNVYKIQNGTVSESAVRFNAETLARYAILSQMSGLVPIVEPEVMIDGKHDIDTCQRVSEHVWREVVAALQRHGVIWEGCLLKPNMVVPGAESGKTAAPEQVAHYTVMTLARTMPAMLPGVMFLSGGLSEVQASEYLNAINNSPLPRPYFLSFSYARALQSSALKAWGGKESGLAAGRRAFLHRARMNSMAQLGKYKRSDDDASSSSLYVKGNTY

Sequence of Fructose-bisphosphate aldolase B (Homo sapiens) (P05062 whole entry, looked up): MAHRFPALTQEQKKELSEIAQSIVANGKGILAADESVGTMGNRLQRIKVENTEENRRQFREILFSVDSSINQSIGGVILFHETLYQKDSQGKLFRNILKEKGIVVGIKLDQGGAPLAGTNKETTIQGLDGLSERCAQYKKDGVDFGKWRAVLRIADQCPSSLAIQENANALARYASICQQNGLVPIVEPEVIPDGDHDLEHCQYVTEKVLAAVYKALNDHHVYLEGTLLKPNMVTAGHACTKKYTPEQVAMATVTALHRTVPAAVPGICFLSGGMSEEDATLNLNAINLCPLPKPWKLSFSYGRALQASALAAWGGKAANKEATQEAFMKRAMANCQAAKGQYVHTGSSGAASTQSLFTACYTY

O=Cc1c(O)ccc2cc(OP(=O)(O)O)ccc12
Activity [1]: 100%
Activity [2]: 100%
Ki [3]: 23 µM
Activity [4]: 100%
Activity [5]: 100%
Activity [6]: 80%
Activity [7]: 48%
Activity [8]: 100%
Activity [9]: < 20%
Activity [10]: 100%
Activity [11]: 80%
Activity [12]: 75%
Activity [13]: 100%
Activity [14]: 60%
Activity [15]: 80%
Activity [16]: < 0.5%
Activity [17]: 80%
Activity [18]: 30%
Activity [19]: 100%
Activity [20]: 51%
Activity [21]: 100%
Activity [22]: 50%
Activity [23]: 0%
Activity [24]: 70%
Activity [25]: 52%
inhibition [26]: inactive
Activity [27]: 44%
Activity [28]: 63%
Activity [29]: 56%
Activity [30]: 100%
Activity [31]: 89%
Activity [32]: 15%
